Source: ChEMBL document CHEMBL1833920, “Antimalarial activity of imidazo[2,1-a]isoindol-5-ol derivatives and related compounds” (Eur J Med Chem, 2011)
pIC50: −log10 of the molar value.

Tests used:
Plasmodium falciparum [1] = assay: Antiplasmodial activity against chloroquine-sensitive Plasmodium falciparum 3D7 infected in human O positive erythrocytes after 48 hrs by SYBR green-I based fluorescence assay; assay type: functional, organism-based; details: 3D7, 48 h
Procedure, shortened: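 3D7 was cultured at 37 °C, 5% CO₂, in O+ human erythrocytes at 5% hematocrit, in RPMI 1640 with 2% human serum, 0.2% NaHCO₃, 0.5% Albumax II, hypoxanthine and gentamicin. Cultures were sorbitol-synchronized (mostly late rings/early trophozoites). Drugs from DMSO stocks were serially diluted in triplicate wells (final DMSO ≤0.001%) and incubated 48 h. Read-out was SYBR Green I in lysis buffer, 1 h dark RT, ex 485/em 530 nm. EC₅₀ was taken as 50% fluorescence reduction, as the mean of triplicate experiments.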

Plasmodium falciparum [2] = assay: Ratio of chloroquine IC50 to Compound IC50 for chloroquine-sensitive Plasmodium falciparum 3D7; assay type: functional
[3] = Intestinal absorption in human; assay type: ADME, organism-based; details: in vivo, read-out: HIA
Plasmodium berghei [4] = assay: Antimalarial activity against Plasmodium berghei NK65 infected in Swiss mouse assessed as inhibition of parasitemia at 25 mg/kg, ip administered 2 hrs postinfection daily for 4 days measured on day 5; assay type: functional; details: route intraperitoneal
Procedure, shortened: (§1)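 Swiss male mice (20 ± 2 g) were infected on day 0 with 10⁷ parasitized cells, in groups of five. Dosing was i.p. at 50 or 25 mg/kg/day from day 0 (2 h post-infection) to day 3. Parasitemia on day 4 was counted from Giemsa-stained tail thin smears (≥9000 RBC, 1000×). Results were compared with untreated and CQ 5 mg/kg/day controls, and % inhibition was calculated relative to untreated parasitemia.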

[5] = Plasma protein binding in human; assay type: ADME, organism-based
Mus musculus = assay: Toxicity in Plasmodium berghei NK65 infected in Swiss mouse assessed as mouse mortality at 50 mg/kg, ip administered 2 hrs postinfection daily for 4 days measured on day 5; assay type: organism-based; set-up: dose 50 mg/kg, route intraperitoneal; details: in vivo
Procedure, shortened: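 Swiss male mice (20 ± 2 g) were infected on day 0 with 10⁷ parasitized cells and kept in groups of five. Compound was given i.p. at 50 mg/kg/day, starting 2 h after infection on day 0 and continuing through day 3. Untreated (blank) and chloroquine (5 mg/kg/day) groups served as controls.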

Plasmodium berghei [6] = assay: Antimalarial activity against Plasmodium berghei NK65 infected in Swiss mouse assessed as inhibition of parasitemia at 50 mg/kg, ip administered 2 hrs postinfection daily for 4 days measured on day 5; assay type: functional; details: route intraperitoneal; procedure, shortened: as §1
[7] = Cytotoxicity against african green monkey CV1 cells; assay type: cell-based, CV-1; details: chlorocebus aethiops

| SMILES | pIC50 (Plasmodium falciparum [1]) | Ratio IC50 (Plasmodium falciparum [2]) | Fa [3] [%] | inhibition in vivo at 25 mg/kg (Plasmodium berghei [4]) [%] | fraction unbound [5] | Activity (Mus musculus) | inhibition in vivo at 50 mg/kg (Plasmodium berghei [6]) [%] | CC50 [7] [µM] |
| --- | --- | --- | --- | --- | --- | --- | --- | --- |
| COc1ccccc1CC1(O)c2ccccc2C2=NCCN21 (stereo unspecified) | < 4.46 | <1 | – | – | – | – | – | – |
| COc1cccc(CC2(O)c3ccccc3C3=NCCN32)c1 (stereo unspecified) | 5.08 | <1 | – | – | – | – | – | – |
| Oc1ccc(CC2(O)c3ccccc3C3=NCCN32)cc1 (stereo unspecified) | < 4.46 | <1 | – | – | – | – | – | – |
| OC1(Cc2ccc(F)cc2F)c2ccccc2C2=NCCN21 (stereo unspecified) | 4.48 | <1 | – | – | – | – | – | – |
| OC1(Cc2cc(F)cc(F)c2)c2ccccc2C2=NCCN21 (stereo unspecified) | < 4.46 | <1 | – | – | – | – | – | – |
| Oc1ccc(CC2(O)c3ccccc3C3=NCCN32)cc1Cl (stereo unspecified) | < 4.46 | <1 | – | – | – | – | – | – |
| OC1(Cc2cccs2)c2ccccc2C2=NCCN21 (stereo unspecified) | 4.71 | <1 | – | – | – | – | – | – |
| OC1(Cc2ccsc2)c2ccccc2C2=NCCN21 (stereo unspecified) | 5.18 | <1 | – | – | – | – | – | – |
| Cn1c(CC2(O)c3ccccc3C3=NCCN32)cc2ccccc21 (stereo unspecified) | 4.87 | <1 | – | – | – | – | – | – |
| CSc1ccc(CC2(O)c3ccccc3-c3nc4ccccc4n32)cc1 (stereo unspecified) | < 4.57 | <1 | – | – | – | – | – | – |
| CSc1ccc(CC2(O)c3ccccc3-c3nc4cc(C)ccc4n32)cc1 (stereo unspecified) | 4.81 | <1 | – | – | – | – | – | – |
| OC1(Cc2ccc3ccccc3c2)c2ccccc2-c2nc3ccccc3n21 (stereo unspecified) | < 4.52 | <1 | – | – | – | – | – | – |
| OC1(Cc2ccc3ccccc3c2)c2ccccc2C2=NCCN21 (stereo unspecified) | 7.22 | 16.7 | > 95 | 87 | > 0.1 | Toxic | – | – |
| OC1(Cc2ccccc2Cl)c2ccccc2C2=NCCN21 (stereo unspecified) | 4.82 | <1 | – | – | – | – | – | – |
| CSc1ccc(CC2(O)c3ccccc3C3=NCCN32)cc1 (stereo unspecified) | 7.22 | 16.7 | > 95 | – | > 0.1 | – | 84 | > 24 |
| OC1(Cc2ccc(Cl)c(Cl)c2)c2ccccc2C2=NCCN21 (stereo unspecified) | 6.52 | 3.3 | > 95 | 19 | > 0.1 | Toxic | – | – |
| OC1(Cc2ccc(F)cc2)c2ccccc2C2=NCCN21 (stereo unspecified) | 5.38 | <1 | – | – | – | – | – | – |
| OC1(Cc2ccc(Cl)cc2)c2ccccc2C2=NCCN21 (stereo unspecified) | – | 8.3 | > 95 | – | > 0.1 | – | 7 | > 16 |
| OC1(Cc2ccc(Cl)cc2Cl)c2ccccc2C2=NCCN21 (stereo unspecified) | 5.06 | <1 | – | – | – | – | – | – |
| OC1(Cc2cccc3ccccc23)c2ccccc2C2=NCCN21 (stereo unspecified) | 4.79 | <1 | – | – | – | – | – | > 15 |
| COc1ccc(CC2(O)c3ccccc3C3=NCCN32)cc1 (stereo unspecified) | 6.62 | 4.2 | > 95 | – | > 0.1 | – | 23 | – |
| COc1ccc(CC2(O)c3ccccc3C3=NCCN32)cc1OC (stereo unspecified) | 4.56 | <1 | – | – | – | – | – | > 30 |
| OC1(Cc2ccc3c(c2)OCO3)c2ccccc2C2=NCCN21 (stereo unspecified) | 5.66 | <1 | > 95 | – | > 0.1 | – | 53 | > 32 |
| OC1(Cc2ccccc2)c2ccccc2C2=NCCN21 (stereo unspecified) | 4.42 | <1 | – | – | – | – | – | – |
| COc1cc(CC2(O)c3ccccc3C3=NCCN32)cc(OC)c1OC (stereo unspecified) | 5.83 | <1 | > 95 | – | > 0.1 | – | < 5 | – |
| CSc1ccc(C=C2c3ccccc3C(=O)N2c2cc(Cl)ccc2N)cc1 (mixture of isomers) | 4.86 | <1 | – | – | – | – | – | – |
| Nc1ccc(Cl)cc1N1C(=O)c2ccccc2C1=Cc1ccc2ccccc2c1 (mixture of isomers) | 5.00 | <1 | – | – | – | – | – | – |
